From ChEMBL document CHEMBL4004807 (J Med Chem, 2017)

Columns and labels:
[1] = biological target: T1, Prostacyclin receptor (Homo sapiens, UniProt P43119); assay: Ratio of IC50 for IP receptor in human primary platelets to EC50 for recombinant human IP receptor expressed in CHO-K1 cells; format: cell-based
[2] = Selectivity ratio of EC50 for recombinant rat IP receptor expressed in CHO-K1 cells to EC50 for recombinant human IP receptor expressed in CHO-K1 cells; format: cell-based
[3] = test system: Plasma; assay: Drug level in bile-duct cannulated rat plasma treated with 2-(((1r,4r)-4-(((4-chlorophenyl)(phenyl)carbamoyloxy)methyl)cyclohexyl)methoxy)acetic acid; format: ADME, cell-free
[4] = biological target: Prostacyclin receptor (Rattus norvegicus, UniProt P43253); assay: Agonist activity at recombinant rat IP receptor expressed in CHO-K1 cells assessed as increase in intracellular cAMP level after 1 hr incubation by HTRF method; format: functional, cell-based
Method in brief: (§1)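 CHO-K1 clonal lines stably expressing IP at minimal levels; cells in PBS with 1 mM IBMX and 0.2% BSA, 200 000 cells/mL. 10-point, 5-fold DMSO serial dilution, top 10 μM; 1 h at room temperature, then HTRF cAMP-D2 and cryptate reagents in lysis buffer, 1 h, time-resolved fluorescence.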

[5] = biological target: T1, Prostacyclin receptor; assay: Agonist activity at recombinant human IP receptor expressed in CHO-K1 cells assessed as increase in intracellular cAMP level after 1 hr incubation by HTRF method; format: functional, cell-based; method in brief: as §1
[6] = biological target: T2, Prostaglandin D2 receptor (Homo sapiens, UniProt Q13258); assay: Agonist activity at recombinant human DP1 receptor expressed in CHO-K1 cells assessed as increase in intracellular cAMP level after 1 hr incubation by HTRF method; format: functional, cell-based
T2 sequence (Q13258 whole entry): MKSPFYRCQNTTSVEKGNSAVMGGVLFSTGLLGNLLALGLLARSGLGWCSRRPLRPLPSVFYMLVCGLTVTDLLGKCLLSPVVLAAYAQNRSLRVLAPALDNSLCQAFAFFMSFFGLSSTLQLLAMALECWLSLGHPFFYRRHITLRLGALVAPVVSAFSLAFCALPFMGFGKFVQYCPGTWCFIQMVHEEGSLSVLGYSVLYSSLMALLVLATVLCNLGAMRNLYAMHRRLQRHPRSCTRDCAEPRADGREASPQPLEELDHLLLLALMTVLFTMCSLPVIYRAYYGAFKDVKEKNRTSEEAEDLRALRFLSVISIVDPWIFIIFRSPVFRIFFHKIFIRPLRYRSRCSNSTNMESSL
Method in brief: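 CHO-K1 clonal line stably expressing DP1 at minimal level; HTRF cAMP assay, 1 h incubation at room temperature, time-resolved fluorescence read-out.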

[7] = Total clearance in Sprague-Dawley rat plasma at 2 mg/kg, iv or 10 mg/kg, po; format: ADME, organism-based
[8] = Volume of distribution at steady state in Sprague-Dawley rat at 2 mg/kg, iv or 10 mg/kg, po; format: ADME, organism-based; details: in vivo
[9] = test system: Rattus norvegicus; assay: AUC (0 to infinity) in Sprague-Dawley rat at 10 mg/kg, po; format: ADME, organism-based; design: dose 10 mg/kg, route oral, time infinity; details: in vivo
Method in brief: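 Sprague-Dawley rats, single oral dose of 10.0 mg/kg; AUC0-inf from plasma concentrations.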

T1 sequence (P43119 whole entry): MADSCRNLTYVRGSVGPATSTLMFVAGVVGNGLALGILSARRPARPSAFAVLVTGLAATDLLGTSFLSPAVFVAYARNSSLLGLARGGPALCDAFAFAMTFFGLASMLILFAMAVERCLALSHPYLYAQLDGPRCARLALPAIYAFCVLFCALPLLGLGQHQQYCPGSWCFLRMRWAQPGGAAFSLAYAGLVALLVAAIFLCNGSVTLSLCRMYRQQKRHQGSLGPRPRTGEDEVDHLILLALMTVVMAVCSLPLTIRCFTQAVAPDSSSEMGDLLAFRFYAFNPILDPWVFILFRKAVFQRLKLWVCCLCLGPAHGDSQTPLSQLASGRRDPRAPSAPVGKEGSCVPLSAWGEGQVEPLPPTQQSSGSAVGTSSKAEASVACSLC
Prostacyclin receptor (Rattus norvegicus, UniProt P43253), sequence (P43253 whole entry): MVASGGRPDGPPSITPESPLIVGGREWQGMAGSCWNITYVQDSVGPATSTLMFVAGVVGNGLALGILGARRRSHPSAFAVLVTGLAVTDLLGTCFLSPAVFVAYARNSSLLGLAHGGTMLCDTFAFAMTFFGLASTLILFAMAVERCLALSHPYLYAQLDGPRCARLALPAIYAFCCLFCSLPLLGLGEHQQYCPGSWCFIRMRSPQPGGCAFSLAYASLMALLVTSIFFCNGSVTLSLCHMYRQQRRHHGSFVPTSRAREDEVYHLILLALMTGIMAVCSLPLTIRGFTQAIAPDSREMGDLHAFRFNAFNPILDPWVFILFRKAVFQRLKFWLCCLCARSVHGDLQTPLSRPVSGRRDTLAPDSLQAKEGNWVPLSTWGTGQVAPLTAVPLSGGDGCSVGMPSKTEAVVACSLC

Ratio IC50/EC50 [1]	clearance [7] [mL/min/kg]	Vd [8] [L/kg]	AUC [9] [ng·h/mL]	SMILES	Ratio EC50 [2]	further results
2 to 10	–	–	–	COc1ccc(N(C(=O)OC[C@H]2CC[C@@H](COCC(=O)O)CC2)c2ccccc2)cc1	10 to 30	–
–	–	–	–	O=C(COC[C@H]1CC[C@H](COC(=O)N(c2ccc(O)cc2)c2ccc(Cl)cc2)CC1)NCCS(=O)(=O)O	–	Drug metabolism [3]: Metabolite_Detected
2 to 10	–	–	–	CC(C)N(CCCCOCC(=O)NS(C)(=O)=O)c1cnc(-c2ccccc2)c(-c2ccccc2)n1 [SELEXIPAG]	10 to 30	EC50 [4]: 200 nM; EC50 [5]: 6 nM; EC50 [6]: 100 nM
2 to 10	30	6.2	7900	O=C(O)COC[C@H]1CC[C@H](COC(=O)N(c2ccccc2)c2ccc(F)cc2)CC1	10 to 30	–
2 to 10	–	–	–	O=C(O)COC[C@H]1CC[C@H](COC(=O)N(c2ccc(F)cc2)c2cccc(F)c2)CC1	10 to 30	–
2 to 10	–	–	–	O=C(O)COC[C@H]1CC[C@H](COC(=O)N(c2ccc(F)cc2)c2ccc(F)cc2)CC1	10 to 30	–
2 to 10	13.3	3.5	2600	O=C(O)COC[C@H]1CC[C@H](COC(=O)N(c2ccccc2)c2ccc(Cl)c(F)c2)CC1	10 to 30	–
2 to 10	10	1.1	4500	O=C(O)COC[C@H]1CC[C@H](COC(=O)N(c2ccccc2)c2ccc(F)c(F)c2)CC1	10 to 30	–
2 to 10	56.7	0.71	3400	COc1ccc(N(C(=O)OC[C@H]2CC[C@H](COCC(=O)O)CC2)c2ccccc2)cc1	10 to 30	–
2 to 10	–	–	–	O=C(O)COC[C@H]1CC[C@@H](COC(=O)N(c2ccccc2)c2ccccc2)CC1	10 to 30	–
2 to 10	–	–	–	O=C(O)COC[C@H]1CC[C@@H](COC(=O)N(c2ccccc2)c2cccc(F)c2)CC1	10 to 30	–
–	–	–	–	O=C(O)COC[C@H]1CC[C@H](COC(=O)N(c2ccc(O)cc2)c2ccc(Cl)cc2)CC1	–	Drug metabolism [3]: Metabolite_Detected
